The source of these data is PMC5087271 (Nature methods, 2015).

Residue numbers refer to the chain shown, from its start. Entries after “also recorded” stand apart in the source; their conditions may differ. Ends that are not written are not given here.

One assay concerns PAR1. The assay can be described thus: cell-based assays of antagonist dissociation from PAR1.
For the next assay, the target named is T1, human PAR1 (Homo sapiens, UniProt P25116).
T1 sequence (P25116 36-397): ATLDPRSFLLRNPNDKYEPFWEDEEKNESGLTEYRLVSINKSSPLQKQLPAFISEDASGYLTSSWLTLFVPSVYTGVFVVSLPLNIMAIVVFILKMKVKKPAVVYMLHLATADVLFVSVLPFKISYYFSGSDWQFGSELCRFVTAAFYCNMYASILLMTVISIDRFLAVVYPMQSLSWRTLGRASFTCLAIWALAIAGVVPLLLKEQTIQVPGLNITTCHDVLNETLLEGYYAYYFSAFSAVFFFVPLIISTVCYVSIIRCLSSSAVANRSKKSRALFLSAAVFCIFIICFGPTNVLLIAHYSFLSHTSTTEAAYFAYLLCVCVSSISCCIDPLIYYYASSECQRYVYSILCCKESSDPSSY
In kind it is binding. Conditions: PEG spacer carrying PAR1 N terminus with the SFLLRN ligand replaced.

A further assay deals with platelets. Conditions: at 200 μM peptide; cited from earlier work.
For assay [1], the system named is PAR1 complexed with the antagonist vorapaxar. It counts as binding, human. As to conditions: vorapaxar-blocked versus free PAR1. The method in brief: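 Human PAR1 (residues Ala36–Tyr397) expressed in Sf9 cells via baculovirus and purified with 100 nM vorapaxar during lysis and solubilisation, then 1 μM through Ni-NTA, M1 and SEC. Reconstituted at 10 μM into DOPC/CHS liposomes, diluted 300-fold, adsorbed on mica. Cys-peptide ligand coupled to PEG-tipped cantilevers. Probed at 0.25 kHz, 30–50 nm amplitude, ~150 pN, ~27 °C. Free-energy landscape fitted from DFS plots.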

The target in assay [2] is T2, SFLLRN tethered ligand peptide (TRAP) (Homo sapiens).
T2 chain: SFLLRN
Kind of assay: FD-based AFM.

For assay [3], the target named is T3, SFLLRN tethered ligand peptide (TRAP) (Homo sapiens, vorapaxar-bound PAR1).
T3 chain: SFLLRN
Kind of assay: FD-based AFM.

The target in another assay is T4, SALLRN peptide (Homo sapiens).
T4 chain: SALLRN
The assay can be described thus: FD-based AFM.

A further assay has as its target T5, SFLLAN peptide (Homo sapiens).
T5 chain: SFLLAN
The assay can be described thus: FD-based AFM.

The Kd is the concentration at which binding is half-saturated.

With `CCOC(=O)NC1CCC2C(C1)CC1C(=O)OC(C)C1C2CCc1ccc(-c2cccc(F)c2)cn1` (centres unmarked) [vorapaxar derivative], in the assay with PAR1, the “dissociation rate compared with that of vorapaxar” value is “much faster dissociation rate”. FLLNSR: at human PAR1, the “specific interaction of the functionalized tip with PAR1 (control)” value is given as “did not interact specifically”. Take H-SALLRN [SALLRN]: in the assay on platelets, the “response in platelet aggregation assays” value was “no response”. As to H-SFLLAN [SFLLAN], in assay [1], the “change of binding strength / affinity to PAR1 in the presence of vorapaxar” value is listed as “remained nearly unchanged; also recorded: no change in binding affinity”.

B1: PAR1 36-397 (protein)
chain: T1 sequence (P25116 36-397)
For B1, the dissociation constant (Kd) is ~0.35 µM in assay [2] and ~40 µM in assay [3].

B2: PAR1 36-397 (protein)
chain: T1 sequence (P25116 36-397) with F8A
In the case of B2, the Kd with SALLRN peptide is ~3500 µM.

B3: PAR1 36-397 (protein)
chain: T1 sequence (P25116 36-397) with R11A
Consider B3, for which, in the assay with SFLLAN peptide, the dissociation constant (Kd) is ~30 µM.
